Source: ChEMBL document CHEMBL2151030, “Improving the solubility of a new class of antiinflammatory pharmacodynamic hybrids, that release nitric oxide and inhibit cycloxygenase-2 isoenzyme” (Eur J Med Chem, 2012)
Values after ≈ are worked out from the molar mass of the structure shown.

Tests used:
[1] = Solubility of the compound in simulated gastric fluid without pepsin at pH 1.5 by HPLC analysis; type: physicochemical
Summary of the method: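 Compound from 20 mM DMSO stock diluted 1:100 into 0.05 M simulated gastric fluid without pepsin (pH 1.5 with HCl), duplicate wells on a solubility filter plate, shaken 90 min at 300 rpm. Seven-point calibration standards from 1 to 200 μM.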

[2] = Solubility of the compound in PBS buffer at pH 7.4 by HPLC analysis; type: physicochemical
Summary of the method: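 20 mM DMSO stocks diluted 1:100 into 0.01 M PBS pH 7.4 in duplicate wells of a solubility filter plate, shaken 90 min at 300 rpm. Seven-point calibration standards from 1 to 200 μM.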

Mus musculus [3] = experiment: Analgesic activity in Swiss albino mouse assessed as reduction of acetic acid-induced writhing at 84 nmol/kg, po after 5 mins; type: functional; set-up: scale not given: the % may be the effect or the level left
Summary of the method: (§1)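 Male Swiss albino mice (23-25 g), standard diet and water ad libitum, 23 ± 1 °C, 12 h light/dark cycle. Test compound given orally; 0.6% acetic acid (10 mL/kg) injected ip. Stretching movements counted for 10 min, beginning 5 min after administration.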

Mus musculus [4] = experiment: Analgesic activity in Swiss albino mouse assessed as reduction of acetic acid-induced writhing at 40.8 nmol/kg, po after 5 mins; type: functional; set-up: scale not given: the % may be the effect or the level left; summary of the method: as §1
Mus musculus [5] = experiment: Analgesic activity in Swiss albino mouse assessed as reduction of acetic acid-induced writhing at 81.6 nmol/kg, po after 5 mins; type: functional; set-up: scale not given: the % may be the effect or the level left; summary of the method: as §1
Rattus norvegicus [6] = experiment: Antiinflammatory activity in rat assessed as reduction of carrageenan-induced paw pressure at 40 mg/kg, po after 15 mins post carrageenan-challenge; type: functional; set-up: scale not given: the % may be the effect or the level left
Summary of the method: (§2)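 Rats (Sprague-Dawley or Wistar, 150-200 g) received intraplantar carrageenan 4 h before testing, then oral compound or CMC vehicle. Paw-pressure threshold read before treatment and at 15, 30, 45 and 60 min after treatment, compared with saline and carrageenan controls.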

Rattus norvegicus [7] = experiment: Antiinflammatory activity in rat assessed as reduction of carrageenan-induced paw pressure at 40 mg/kg, po after 30 mins post carrageenan-challenge; type: functional; set-up: scale not given: the % may be the effect or the level left; summary of the method: as §2
Rattus norvegicus [8] = experiment: Antiinflammatory activity in rat assessed as reduction of carrageenan-induced paw pressure at 40 mg/kg, po after 45 mins post carrageenan-challenge; type: functional; set-up: scale not given: the % may be the effect or the level left; summary of the method: as §2
Rattus norvegicus [9] = experiment: Antiinflammatory activity in rat assessed as reduction of carrageenan-induced paw pressure at 40 mg/kg, po after 60 mins post carrageenan-challenge; type: functional; set-up: scale not given: the % may be the effect or the level left; summary of the method: as §2
Rattus norvegicus [10] = experiment: Antiinflammatory activity in rat assessed as reduction of carrageenan-induced oedema in right hind paw at 40 mg/kg, po after 4 hrs post carrageenan-challenge; type: functional; set-up: scale not given: the % may be the effect or the level left
Summary of the method: (§3)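 Sprague-Dawley or Wistar rats (150-200 g). Carrageenan injected intraplantar; oral treatment with test compound or CMC vehicle. Right hind paw volume measured 4 h after carrageenan and compared with saline- and carrageenan-treated controls.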

[11] = biological target: T1, Prostaglandin G/H synthase 1 (Mus musculus) (UniProt P22437); experiment: Inhibition of COX1-mediated PGE2 production in mouse J774 cells at 10 uM preincubated for 15 mins measured after 30 mins by radioimmunoassay relative to control; type: cell-based
T1 sequence (whole entry): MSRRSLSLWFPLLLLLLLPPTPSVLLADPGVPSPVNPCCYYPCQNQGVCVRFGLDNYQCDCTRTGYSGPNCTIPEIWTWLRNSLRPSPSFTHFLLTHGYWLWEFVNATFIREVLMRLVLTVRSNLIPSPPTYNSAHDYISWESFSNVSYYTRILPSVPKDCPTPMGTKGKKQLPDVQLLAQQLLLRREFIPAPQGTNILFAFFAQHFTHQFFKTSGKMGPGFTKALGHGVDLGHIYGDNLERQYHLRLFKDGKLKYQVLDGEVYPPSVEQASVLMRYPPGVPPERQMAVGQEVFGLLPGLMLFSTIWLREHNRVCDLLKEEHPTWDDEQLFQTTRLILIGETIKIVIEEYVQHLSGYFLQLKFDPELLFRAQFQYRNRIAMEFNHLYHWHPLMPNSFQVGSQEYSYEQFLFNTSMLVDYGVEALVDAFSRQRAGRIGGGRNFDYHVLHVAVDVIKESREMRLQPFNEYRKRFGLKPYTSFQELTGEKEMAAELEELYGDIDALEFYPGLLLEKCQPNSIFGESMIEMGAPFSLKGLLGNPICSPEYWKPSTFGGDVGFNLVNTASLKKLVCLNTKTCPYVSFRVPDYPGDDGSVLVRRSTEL
Summary of the method: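 Murine J774 macrophages in DMEM with 10% FBS, glutamine, HEPES, pyruvate and antibiotics, adhered 2 h at 37 °C in 5% CO2. Medium was refreshed, cells were pretreated with compound for 15 min, then given 15 μM arachidonic acid for 30 min at 37 °C. PGE2 in supernatant was measured by RIA as % inhibition versus control, triplicate wells, mean of three experiments.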

[12] = biological target: T2, Prostaglandin G/H synthase 2 (Mus musculus) (UniProt Q05769); experiment: Inhibition of COX2-mediated PGE2 production in LPS-induced mouse J774 cells by radioimmunoassay relative to control; type: cell-based; set-up: concentration or dose not given beside the values; details: concentration not given here
T2 sequence (whole entry): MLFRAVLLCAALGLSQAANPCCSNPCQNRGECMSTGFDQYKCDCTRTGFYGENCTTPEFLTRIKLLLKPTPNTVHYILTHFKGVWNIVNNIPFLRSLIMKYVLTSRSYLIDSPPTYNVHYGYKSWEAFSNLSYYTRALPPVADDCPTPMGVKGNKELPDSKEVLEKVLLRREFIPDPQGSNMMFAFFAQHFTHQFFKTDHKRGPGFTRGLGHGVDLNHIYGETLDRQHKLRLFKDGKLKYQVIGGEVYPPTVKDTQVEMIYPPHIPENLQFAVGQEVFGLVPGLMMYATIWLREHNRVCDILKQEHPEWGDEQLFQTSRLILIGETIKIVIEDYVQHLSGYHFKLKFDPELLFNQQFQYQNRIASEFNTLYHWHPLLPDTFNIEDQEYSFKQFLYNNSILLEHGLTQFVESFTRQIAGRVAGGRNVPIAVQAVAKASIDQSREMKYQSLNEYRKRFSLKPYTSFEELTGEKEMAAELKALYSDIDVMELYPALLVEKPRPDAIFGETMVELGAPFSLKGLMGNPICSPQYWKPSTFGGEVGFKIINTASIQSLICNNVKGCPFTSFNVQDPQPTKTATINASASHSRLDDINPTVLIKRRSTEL
Summary of the method: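 J774 cells, cultured as for the COX-1 assay, were stimulated 24 h with E. coli LPS (10 µg/mL) to induce COX-2, with or without compound at 0.01–10 μM. Supernatant PGE2 was measured by RIA as % inhibition versus control, triplicate wells, mean of three experiments. IC50 came from a sigmoidal variable-slope dose-response fit.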

[13] = biological target: T3, Prostaglandin G/H synthase 1 (Mus musculus, UniProt P22437); experiment: Inhibition of COX1-mediated PGE2 production in mouse J774 cells preincubated for 15 mins measured after 30 mins by radioimmunoassay; type: cell-based
T3 sequence (P22437 whole entry): T1 sequence (whole entry)
Summary of the method: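 Murine J774 macrophages in DMEM/10% FBS, adhered 2 h at 37 °C. […] Supernatant PGE2 measured by RIA. Triplicate wells, mean of three experiments; IC50 by sigmoidal variable-slope fit.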

[14] = biological target: T4, Prostaglandin G/H synthase 2 (Mus musculus, UniProt Q05769); experiment: Inhibition of COX2-mediated PGE2 production in LPS-induced mouse J774 cells by radioimmunoassay; type: cell-based
T4 sequence (Q05769 whole entry): T2 sequence (whole entry)
Summary of the method: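 J774 murine macrophages stimulated 24 h with E. coli LPS (10 µg/mL) to induce COX-2, with or without compound (0.01–10 μM). Supernatant PGE2 measured by RIA; percent inhibition against controls. Triplicate wells, mean of three experiments; IC50 from sigmoidal variable-slope fit.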

J774 = experiment: Selectivity index, ratio of IC50 for COX1-mediated PGE2 production to IC50 for COX2-mediated PGE2 production in mouse J774 cells; type: cell-based
Summary of the method: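 Ratio of the COX-1 IC50 to the COX-2 IC50, both from PGE2 RIA in J774 cells. For COX-1, cells were given compound for 15 min, then 15 μM arachidonic acid for 30 min; lower concentrations (0.01–1 μM) were tested when warranted. For COX-2, cells were given LPS 10 µg/mL for 24 h with compound at 0.01–10 μM. IC50 came from a sigmoidal variable-slope fit.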

Mus musculus [15] = experiment: Analgesic activity in Swiss albino mouse assessed as reduction of acetic acid-induced writhing at 5.5 nmol/kg, po after 5 mins; type: functional; set-up: scale not given: the % may be the effect or the level left; summary of the method: as §1
Mus musculus [16] = experiment: Analgesic activity in Swiss albino mouse assessed as reduction of acetic acid-induced writhing at 18.4 nmol/kg, po after 5 mins; type: functional; set-up: scale not given: the % may be the effect or the level left; summary of the method: as §1
Mus musculus [17] = experiment: Analgesic activity in Swiss albino mouse assessed as reduction of acetic acid-induced writhing at 36.8 nmol/kg, po after 5 mins; type: functional; set-up: scale not given: the % may be the effect or the level left; summary of the method: as §1
Mus musculus [18] = experiment: Analgesic activity in Swiss albino mouse assessed as reduction of acetic acid-induced writhing at 73.6 nmol/kg, po after 5 mins; type: functional; set-up: scale not given: the % may be the effect or the level left; summary of the method: as §1
Rattus norvegicus [19] = experiment: Antiinflammatory activity in rat assessed as reduction of carrageenan-induced paw pressure at 20 mg/kg, po after 15 mins post carrageenan-challenge; type: functional; set-up: scale not given: the % may be the effect or the level left; summary of the method: as §2
Rattus norvegicus [20] = experiment: Antiinflammatory activity in rat assessed as reduction of carrageenan-induced paw pressure at 20 mg/kg, po after 30 mins post carrageenan-challenge; type: functional; set-up: scale not given: the % may be the effect or the level left; summary of the method: as §2
Rattus norvegicus [21] = experiment: Antiinflammatory activity in rat assessed as reduction of carrageenan-induced paw pressure at 20 mg/kg, po after 45 mins post carrageenan-challenge; type: functional; set-up: scale not given: the % may be the effect or the level left; summary of the method: as §2
Rattus norvegicus [22] = experiment: Antiinflammatory activity in rat assessed as reduction of carrageenan-induced paw pressure at 20 mg/kg, po after 60 mins post carrageenan-challenge; type: functional; set-up: scale not given: the % may be the effect or the level left; summary of the method: as §2
Rattus norvegicus [23] = experiment: Antiinflammatory activity in rat assessed as reduction of carrageenan-induced oedema in right hind paw at 20 mg/kg, po after 4 hrs post carrageenan-challenge; type: functional; set-up: scale not given: the % may be the effect or the level left; summary of the method: as §3
Aorta = experiment: Vasorelaxant activity in Wistar rat endothelium-denuded thoracic aortic ring assessed as inhibition of KCl-induced contractile tone in presence of guanylate cyclase inhibitor ODQ; type: functional, tissue-based
Summary of the method: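 Male normotensive Wistar rats (250–350 g); thoracic aortic rings, endothelium removed by rubbing, removal confirmed by <10% relaxation to ACh (10 µM) in KCl (30 mM)-contracted rings. ODQ 1 µM incubated after confirmation; rings contracted with KCl 30 mM, then 3-fold increasing compound concentrations (1 nM–10 µM). Isometric tension; pIC50 from half reduction of KCl tone; mean ± SE, 6–10 experiments.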

Row | Structure (SMILES) | solubility [1] | solubility [2] | Activity (Rattus norvegicus [6]) | Activity (Rattus norvegicus [7]) | Activity (Rattus norvegicus [8]) | Activity (Rattus norvegicus [9]) | Activity (Rattus norvegicus [10]) | inhibition [11] | inhibition [12] | IC50 [13] | IC50 [14] | Ratio IC50 (J774) | other results
1 | Cc1c(CC(=O)OCCCO[N+](=O)[O-])cc(-c2ccc(S(C)(=O)=O)cc2)n1-c1cccc(F)c1 | < 1 µM | 1.1 µM (≈ 0.54 µg/mL) | 40% | 41% | 40% | 17% | 35% |  |  |  |  |  | Activity (Mus musculus [3]): 71.2%; Activity (Mus musculus [4]): 23.3%; Activity (Mus musculus [5]): 26.4%
2 | Cc1c(C(N)C(=O)OCCCCO)cc(-c2ccc(S(C)(=O)=O)cc2)n1-c1ccc(F)cc1 (stereo unspecified) |  |  |  |  |  |  |  | 10% | 100% | > 10000 nM | 220 nM | > 45.5 | 
3 | Cc1c(C(N)C(=O)OCCCO[N+](=O)[O-])cc(-c2ccc(S(C)(=O)=O)cc2)n1-c1cccc(F)c1 (stereo unspecified) |  |  |  |  |  |  |  | 5% | 100% | > 10000 nM | 1510 nM | > 6.62 | 
4 | Cc1c(C(N)C(=O)OCCCCO)cc(-c2ccc(S(C)(=O)=O)cc2)n1-c1cccc(F)c1 (stereo unspecified) |  |  |  |  |  |  |  | 23% | 100% | > 10000 nM | 1500 nM | > 6.67 | 
5 | Cc1c(C(N)C(=O)OCCCO[N+](=O)[O-])cc(-c2ccc(S(C)(=O)=O)cc2)n1-c1ccc(F)cc1 (stereo unspecified) | > 200 µM | 80 µM (≈ 40.4 µg/mL) | 40% | 70% | 53% | 16% | 45% | 0% | 95% | > 10000 nM |  | > 12.2 | Activity (Mus musculus [15]): 19%; Activity (Mus musculus [16]): 36.2%; Activity (Mus musculus [17]): 46.1%; Activity (Mus musculus [18]): 59.6%; Activity (Rattus norvegicus [19]): 25%; Activity (Rattus norvegicus [20]): 44%; Activity (Rattus norvegicus [21]): 27%; Activity (Rattus norvegicus [22]): 15%; Activity (Rattus norvegicus [23]): 15%; IC50 (Aorta): 2190 nM
